In ChEMBL document CHEMBL2203244, “Discovery and optimization of a series of 2-aminothiazole-oxazoles as potent phosphoinositide 3-kinase γ inhibitors” (Bioorg Med Chem Lett, 2012):
Values after ≈ are worked out from the molar mass of the structure shown.

Tests used:
[1] = target: T1, Phosphatidylinositol 4,5-bisphosphate 3-kinase catalytic subunit gamma isoform (Homo sapiens, UniProt P48736); assay: Inhibition of human PI3Kgamma using phosphatidylinositol as substrate and [33gammaP]ATP after 2 hrs by scintillation counting
How it was run: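 Recombinant human PI3Kγ (20 ng) incubated 2 h at 30 °C with test inhibitor or DMSO in 20 mM Tris–HCl pH 7.4, 5 mM MgCl2, 5 mM DTT, with ATP/[33P]ATP and PtdIns/PtdSer lipid vesicles as substrate. Reaction stopped with 25 mM EDTA. Product captured on phospholipid scintillant-coated plates, washed with PBS, and bound radioactivity counted by scintillation.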

[2] = target: Phosphatidylinositol 4,5-bisphosphate 3-kinase catalytic subunit gamma isoform (Mus musculus, UniProt Q9JHG7); assay: Inhibition of PI3Kgamma in mouse RAW264.7 cells assessed as inhibition of C5a-induced PKB/Akt phosphorylation incubated for 30 mins prior to C5a-induction measured after 5 mins by immunostaining method; assay type: cell-based
How it was run: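 Raw264.7 murine macrophage-like cells seeded at 8 × 10⁶ per well, grown 24 h, switched to serum-free 0.1% BSA medium for 3 h at 37 °C. Pretreated with or without a range of inhibitor concentrations for 30 min, then stimulated with 5 nM C5a for 5 min at 37 °C. PKB/Akt phosphorylation scored as the cellular read-out.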

[3] = Aqueous solubility of the compound; assay type: physicochemical; conditions: water (aqueous)
How it was run: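 Solubility determined in water.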

[4] = Permeability of the compound at pH 6.2 by PAMPA assay; assay type: ADME; conditions: read-out: permeability
How it was run: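 PAMPA membrane permeability measured at pH 6.2, reported as Pe in cm/s.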

[5] = species: Homo sapiens; assay: Selectivity ratio of IC50 for human PI3Kalpha to IC50 for human PI3Kgamma
How it was run: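 Human PI3Kα and PI3Kγ (20 ng each) assayed by the same radiometric lipid-kinase procedure: 2 h at 30 °C, pH 7.4 Tris buffer with MgCl2 and DTT, [33P]ATP and PtdIns/PtdSer vesicles, stopped with EDTA, captured on scintillant-coated plates and counted. Ratio taken as the PI3Kα IC50 divided by the PI3Kγ IC50.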

[6] = target: Phosphatidylinositol 4,5-bisphosphate 3-kinase catalytic subunit alpha isoform (Homo sapiens, UniProt P42336); assay: Inhibition of human PI3Kalpha using phosphatidylinositol as substrate and [33gammaP]ATP after 2 hrs by scintillation counting
How it was run: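 Recombinant human PI3Kα (20 ng) incubated 2 h at 30 °C in 20 mM Tris–HCl pH 7.4, 5 mM MgCl₂, 5 mM DTT with unlabelled ATP plus [γ-³³P]ATP and lipid vesicles of PtdIns and 25 µM PtdSer (final), with inhibitor or DMSO. Stopped with 25 mM EDTA, captured on phospholipid scintillant-coated plate, PBS-washed, bound counts per second read.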

[7] = target: T1, Phosphatidylinositol 4,5-bisphosphate 3-kinase catalytic subunit gamma isoform

Phosphatidylinositol 4,5-bisphosphate 3-kinase catalytic subunit gamma isoform (Mus musculus, UniProt Q9JHG7), sequence (Q9JHG7 whole entry, canonical isoform): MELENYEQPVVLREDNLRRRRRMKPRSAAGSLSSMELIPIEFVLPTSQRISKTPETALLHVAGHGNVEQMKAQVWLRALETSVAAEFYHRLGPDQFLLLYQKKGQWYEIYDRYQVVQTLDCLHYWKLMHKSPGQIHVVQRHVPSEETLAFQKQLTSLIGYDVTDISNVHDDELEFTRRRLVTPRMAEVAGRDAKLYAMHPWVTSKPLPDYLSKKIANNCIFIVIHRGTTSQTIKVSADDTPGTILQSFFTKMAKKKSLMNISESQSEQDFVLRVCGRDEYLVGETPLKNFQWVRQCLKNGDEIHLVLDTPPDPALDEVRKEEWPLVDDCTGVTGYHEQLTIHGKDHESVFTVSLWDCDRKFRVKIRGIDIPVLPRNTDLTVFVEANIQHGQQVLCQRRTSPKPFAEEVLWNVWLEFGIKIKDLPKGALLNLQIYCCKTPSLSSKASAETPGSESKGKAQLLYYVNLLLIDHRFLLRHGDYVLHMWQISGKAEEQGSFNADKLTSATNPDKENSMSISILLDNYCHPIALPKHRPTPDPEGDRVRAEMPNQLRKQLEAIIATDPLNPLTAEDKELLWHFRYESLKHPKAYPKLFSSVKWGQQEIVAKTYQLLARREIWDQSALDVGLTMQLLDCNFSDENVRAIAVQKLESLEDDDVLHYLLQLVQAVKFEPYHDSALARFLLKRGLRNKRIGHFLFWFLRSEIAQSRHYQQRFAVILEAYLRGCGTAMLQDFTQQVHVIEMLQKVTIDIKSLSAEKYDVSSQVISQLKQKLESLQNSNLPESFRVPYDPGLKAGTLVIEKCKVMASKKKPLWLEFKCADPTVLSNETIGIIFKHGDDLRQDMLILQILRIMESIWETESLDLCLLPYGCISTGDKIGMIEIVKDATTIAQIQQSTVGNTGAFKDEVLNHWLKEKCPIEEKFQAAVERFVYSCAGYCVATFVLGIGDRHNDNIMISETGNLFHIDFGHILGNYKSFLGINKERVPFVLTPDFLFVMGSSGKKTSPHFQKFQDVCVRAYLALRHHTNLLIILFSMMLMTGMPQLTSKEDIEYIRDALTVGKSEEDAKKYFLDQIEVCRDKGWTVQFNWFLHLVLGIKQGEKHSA
Phosphatidylinositol 4,5-bisphosphate 3-kinase catalytic subunit alpha isoform, sequence (P42336 whole entry, canonical isoform): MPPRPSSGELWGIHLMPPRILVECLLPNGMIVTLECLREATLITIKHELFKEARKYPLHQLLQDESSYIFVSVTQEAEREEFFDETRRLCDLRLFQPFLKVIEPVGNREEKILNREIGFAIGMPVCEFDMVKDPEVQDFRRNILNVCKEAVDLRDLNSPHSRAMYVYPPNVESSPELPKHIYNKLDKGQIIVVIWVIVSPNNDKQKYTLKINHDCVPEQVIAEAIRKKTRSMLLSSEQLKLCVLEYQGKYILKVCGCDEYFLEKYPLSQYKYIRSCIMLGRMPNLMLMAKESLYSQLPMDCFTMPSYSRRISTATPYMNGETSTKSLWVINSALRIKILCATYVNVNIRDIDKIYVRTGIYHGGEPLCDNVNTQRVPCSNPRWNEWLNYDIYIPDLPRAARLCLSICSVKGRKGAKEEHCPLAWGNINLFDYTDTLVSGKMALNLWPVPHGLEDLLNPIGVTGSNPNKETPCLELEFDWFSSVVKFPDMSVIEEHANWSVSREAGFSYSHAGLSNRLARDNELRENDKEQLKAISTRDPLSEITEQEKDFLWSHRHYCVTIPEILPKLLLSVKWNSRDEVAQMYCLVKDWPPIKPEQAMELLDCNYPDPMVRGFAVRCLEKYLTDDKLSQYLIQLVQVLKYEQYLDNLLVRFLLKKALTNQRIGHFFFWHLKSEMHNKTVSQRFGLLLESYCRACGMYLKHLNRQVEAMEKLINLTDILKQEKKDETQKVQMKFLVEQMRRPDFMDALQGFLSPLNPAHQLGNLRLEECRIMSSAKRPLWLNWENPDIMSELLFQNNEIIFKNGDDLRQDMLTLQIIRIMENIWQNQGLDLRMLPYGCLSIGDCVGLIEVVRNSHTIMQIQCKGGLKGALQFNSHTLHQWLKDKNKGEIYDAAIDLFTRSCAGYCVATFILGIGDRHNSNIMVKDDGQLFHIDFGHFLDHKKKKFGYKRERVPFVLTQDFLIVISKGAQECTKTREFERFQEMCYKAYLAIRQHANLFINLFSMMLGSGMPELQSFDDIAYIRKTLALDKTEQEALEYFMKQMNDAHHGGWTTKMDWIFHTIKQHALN
T1 sequence (P48736 whole entry, canonical isoform): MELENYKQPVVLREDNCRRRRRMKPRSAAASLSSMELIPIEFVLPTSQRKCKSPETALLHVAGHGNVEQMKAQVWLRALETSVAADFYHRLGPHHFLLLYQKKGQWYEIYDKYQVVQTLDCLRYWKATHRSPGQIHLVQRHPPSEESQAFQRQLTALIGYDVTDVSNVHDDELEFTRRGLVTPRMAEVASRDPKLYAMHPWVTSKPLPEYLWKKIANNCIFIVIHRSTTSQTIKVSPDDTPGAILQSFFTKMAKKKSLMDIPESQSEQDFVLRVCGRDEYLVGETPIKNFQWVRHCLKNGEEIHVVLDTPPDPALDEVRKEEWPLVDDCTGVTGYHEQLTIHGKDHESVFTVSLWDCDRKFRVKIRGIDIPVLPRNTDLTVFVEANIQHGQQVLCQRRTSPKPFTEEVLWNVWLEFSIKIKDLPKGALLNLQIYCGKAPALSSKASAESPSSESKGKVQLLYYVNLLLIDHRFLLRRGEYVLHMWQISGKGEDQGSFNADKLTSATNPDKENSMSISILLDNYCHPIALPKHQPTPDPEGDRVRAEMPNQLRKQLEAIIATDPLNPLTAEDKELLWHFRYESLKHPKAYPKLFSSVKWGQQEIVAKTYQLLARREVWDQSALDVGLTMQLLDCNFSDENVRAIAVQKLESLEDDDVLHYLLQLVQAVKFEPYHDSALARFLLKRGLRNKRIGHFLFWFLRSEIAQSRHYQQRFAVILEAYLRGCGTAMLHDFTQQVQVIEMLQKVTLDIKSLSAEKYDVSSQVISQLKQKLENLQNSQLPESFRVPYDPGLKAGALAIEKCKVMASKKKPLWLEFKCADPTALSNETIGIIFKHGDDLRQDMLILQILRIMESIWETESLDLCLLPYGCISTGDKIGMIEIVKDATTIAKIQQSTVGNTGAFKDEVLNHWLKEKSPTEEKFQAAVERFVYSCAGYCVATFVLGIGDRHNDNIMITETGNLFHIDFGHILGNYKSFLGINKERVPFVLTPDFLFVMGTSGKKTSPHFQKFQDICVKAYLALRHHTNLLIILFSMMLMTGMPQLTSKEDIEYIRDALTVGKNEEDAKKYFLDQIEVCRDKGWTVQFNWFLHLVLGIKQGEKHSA

IC50 [1] [nM] | IC50 [2] [nM] | solubility [3] [µg/mL] | Papp [4] [×10⁻⁶ cm/s] | Ratio IC50 [5] | IC50 [6] [nM] | IC50 [7] [nM] | Compound
14 | 237 | – | – | – | – | – | CC(=O)Nc1nc(C)c(-c2cnc(N3CCCC(O)C3)o2)s1 (stereo not given)
95 | – | – | – | – | – | – | CC(=O)Nc1nc(C)c(-c2cnc(Cc3cccnc3)o2)s1
3 | 59 | 0.39 (≈ 1.3 µM) | 77.3 | 15 | 46 | – | CC(=O)Nc1nc(C)c(-c2cnc(-c3cccnc3)o2)s1
10 | 88 | – | – | 4 | 43 | – | CC(=O)Nc1nc(C)c(-c2cnc(CC(F)(F)F)o2)s1
12 | 222 | – | – | 16 | 195 | – | CC(=O)Nc1nc(C)c(-c2cnc(S(C)(=O)=O)o2)s1
25 | 369 | – | – | – | – | – | CC(=O)Nc1nc(C)c(-c2cnc(C(C)(C)O)o2)s1
24 | 599 | – | – | – | – | – | CC(=O)Nc1nc(C)c(-c2cnc(N3CCOCC3)o2)s1
161 | – | – | – | – | – | – | CC(=O)Nc1nc(C)c(-c2cnc(CO)o2)s1
12 | 431 | – | – | 9 | 102 | – | CC(=O)Nc1nc(C)c(-c2cnc(Nc3cccnc3)o2)s1
46 | 1220 | – | – | – | – | – | CC(=O)Nc1nc(C)c(-c2cnc(N(C)C)o2)s1
346 | – | – | – | – | – | – | CC(=O)Nc1nc(C)c(-c2cnc(Nc3ccc(Cl)cc3)o2)s1
22 | 322 | – | – | – | – | – | CSc1ncc(-c2sc(NC(C)=O)nc2C)o1
– | – | – | – | – | – | 5 | CC(=O)Nc1nc(C)c(-c2csc(Nc3cccc(C(=O)O)c3)n2)s1
223 | > 10000 | – | – | – | – | – | CC(=O)Nc1nc(C)c(-c2cnc(Cc3cccc(C(=O)O)c3)o2)s1
12 | > 10000 | – | 1.4 | 27 | 328 | – | CC(=O)Nc1nc(C)c(-c2cnc(Nc3cccc(C(=O)O)c3)o2)s1
3 | 113 | 35.2 (≈ 126 µM) | 88.4 | 5 | 15 | – | CC(=O)Nc1nc(C)c(-c2cnc(C(C)(C)C)o2)s1
16 | 279 | – | – | 7 | 112 | – | CC(=O)Nc1nc(C)c(-c2cnc(Sc3cccnc3)o2)s1
117 | 1670 | – | – | – | – | – | CC(=O)Nc1nc(C)c(-c2cnc(Oc3cccnc3)o2)s1
250 | – | – | – | – | – | – | COc1ncc(-c2sc(NC(C)=O)nc2C)o1
24 | 1040 | – | – | – | – | – | CC(=O)Nc1nc(C)c(-c2cnc(Nc3ccc(Cl)nc3)o2)s1
181 | – | – | – | – | – | – | CC(=O)Nc1nc(C)c(-c2cnc(C)o2)s1
